Most compounds without a hit are left out; they make up all but 7.6% or so of the library.
M1 antag – antagonists of rat M1 muscarinic receptor; Muscarinic acetylcholine receptor M1 (Rattus norvegicus), P08482; CHO-M1 cells, Fluo-4 calcium, ACh EC80 antagonist mode; hits give low values; B-score at 10 µM; hit rate 3.4% among 64,000;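 active means calcium fluorescence response, raw or row-and-column corrected B-score, differing from the plate sample mean either way at a set confidence level, mostly lower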
Target sequence (P08482 whole entry, looked up): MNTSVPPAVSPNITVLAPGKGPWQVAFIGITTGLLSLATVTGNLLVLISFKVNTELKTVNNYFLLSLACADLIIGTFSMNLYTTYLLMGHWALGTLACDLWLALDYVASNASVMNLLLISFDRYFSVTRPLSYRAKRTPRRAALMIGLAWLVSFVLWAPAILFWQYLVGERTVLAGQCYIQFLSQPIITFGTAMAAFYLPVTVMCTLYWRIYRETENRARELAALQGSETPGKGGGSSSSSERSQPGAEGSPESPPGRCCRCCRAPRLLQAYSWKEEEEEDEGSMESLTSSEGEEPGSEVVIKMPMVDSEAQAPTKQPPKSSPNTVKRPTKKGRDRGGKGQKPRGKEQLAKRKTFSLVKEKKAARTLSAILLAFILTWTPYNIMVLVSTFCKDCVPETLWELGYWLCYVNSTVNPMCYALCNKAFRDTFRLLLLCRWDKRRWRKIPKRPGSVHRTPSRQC
Jurkat tox 60K – cytotoxicity toward Jurkat T cells, primary screen, cytotoxicity control, cell-based, Jurkat E6.1, 60K MLSMR library | Jurkat E6.1 viability, ATP luminescence, 48 h | inhibition, % at 4 µM | hit rate 1.2% among 56,000;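 active means inhibition above the mean inhibition of all tested compounds plus 3 SD, cut at about 28% in these data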
M1 agonist – M1 muscarinic receptor agonists, primary screen, CHO-M1 cells, Fluo-4 calcium, agonist mode. B-score at 10 µM. Muscarinic acetylcholine receptor M1. AID 626, 2007. hit rate 3% among 64,000. Fluo-4 calcium fluorescence; hits give high values;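 active means fluorescence rise, raw or as B-score row- and column-corrected plate score, outside the 99.7% band of its plate's samples, either direction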
hDAT+cocaine – changed hDAT dopamine uptake under cocaine IC80, either direction, primary screen, cocaine antagonist project, cell-based, LLC-PK1 hDAT, [14C]-dopamine uptake, MLSMR. LLC-PK1 hDAT cells, [14C]-dopamine uptake with cocaine IC80; actives deviate in either direction. B-score at 10 µM. hit rate 1.3% among 110,000;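 active means Z score or B-score, a plate-position-corrected score, falls beyond the plate's 99.7% confidence bounds, in either direction; inactive means both scores lie inside the 99.7% bounds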
D1 allo mod – D1 CRE-luciferase signal change, two-sided – cell-based, HEK293 D1, dopamine EC30, D1 allosteric modulator project, primary screen; D(1A) dopamine receptor (Homo sapiens), P21728; dopamine EC30 potentiation; actives deviate in either direction; B-score at 10 µM; hit rate 5.9% among 58,000; AID 641, 2007;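 active means luminescence count or its row- and column-corrected plate score outside the 99.7% band of the plate's sample wells, on either side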
HEK293 NFkB inh – inhibitors of PMA/ionomycin-induced NF-kB reporter, primary screen, antigen receptor NF-kB inhibitor project, cell-based, HEK-293 luciferase reporter, luminescence | inhibition, % at 3 µM | hit rate 0.21% among 62,000 | AID 465, 2006 | HEK-293 NF-kB luciferase reporter;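 active means inhibition above the mean of all tested compounds plus 3 SD, cut at about 40% in these data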
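System: NF-kB luciferase reporter HEK-293 cells | Replication: Single test | Control set: DMSO vs reference inhibitor | Evaluation: % inhibition | Schedule: 1 h pretreatment, 16 h stimulation, 37 °C | Probe or stimulus: PMA with ionomycin | Compound dosing: One dose, 3 µM | Detection: Luciferase luminescence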
M1 agonist conf – rat M1 muscarinic receptor agonists, confirmation, CHO-M1 cells, Fluo-4 calcium, duplicate retest | shares compounds with M1 agonist | fluorescence change (max-min) at 10 µM | hit rate 19% among 1,700 | Fluo-4 calcium fluorescence, agonist mode; actives lie on both sides;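 active means fluorescence change differs from the solvent-only DMSO control mean at a set confidence level in both duplicate runs; inconclusive means differs from solvent-only control mean in just one of two runs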;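 further: an EC20 dose of acetylcholine follows compound addition during the same imaging run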
M4 ag counter – agonist activity at rat M4 receptor, confirmation, counter-screen for M1 allosteric modulator project, cell-based, agonist mode. shares compounds with M1 agonist. CHO M4/Gqi5 cells, Fluo-4 calcium fluorescence; actives lie on both sides. hit rate 9% among 1,700. fluorescence change (max-min) at 10 µM;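 active means fluorescence change differing from the plate's solvent-only control wells at 99.7% confidence in both duplicates, whether higher or lower; inconclusive means differs from solvent controls in only one of two duplicates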
A number is an active result; n = inactive; u = inconclusive; x = no result given.

SMILES | M1 antag | Jurkat tox 60K | M1 agonist | hDAT+cocaine | D1 allo mod | HEK293 NFkB inh | M1 agonist conf | M4 ag counter
O=C(CSc1nccn1-c1cccc(Cl)c1)Nc1ccc2c(c1)OCCO2 | n | n | n | n | n | n | x | x
COc1ccc(/C=N/NC(=O)CCc2c(C)n[nH]c2C)cc1OC | x | x | x | n | x | x | x | x
COc1ccc(OC)c(N=C2C(=O)Nc3ccccc32)c1 | n | n | n | n | n | n | x | x
COc1ccc(OC)c(Nc2cc(C(=O)NCCCN3CCOCC3)c3ccccc3n2)c1 | n | n | 7.5 | n | n | n | -26 | -79
O=C(NCCCN=C1NS(=O)(=O)c2ccccc21)c1ccco1 | x | x | x | n | x | x | x | x
O=c1[nH]c2ccccc2c(O)c1-c1ccccc1 | x | x | x | n | x | x | x | x
CCOC(=O)N1CCN(CC(=O)N2c3ccccc3CC2C)CC1 (stereo not drawn) | n | n | 3.3 | n | x | n | n | n
COc1ccc(N(C)S(=O)(=O)c2cccc3cccnc23)c(OC)c1 | n | n | 5.2 | n | n | n | u | n
Clc1ccc(Cn2ncc3c(N4CCOCC4)ncnc32)cc1 | n | n | 4.6 | n | n | n | u | n
COC(=O)c1ccc(N2C(=O)c3ccc(OC)c(OC)c3C2=O)cc1 | n | n | n | n | x | n | x | x
CCOC(=O)Cn1c2c(c(=N)c3c1CCC3)CCC2 | n | n | n | n | n | n | x | x
COc1ccc2c(c1)c1nc3ccccc3nc1n2CCn1c(=O)oc2ccccc21 | x | x | x | n | x | x | x | x
CCOc1cccc(C2C(C(=O)c3ccc(C)o3)=C(O)C(=O)N2c2nccs2)c1 (stereo not drawn) | n | x | 54.6 | n | n | n | 822 | 125
C=C(C)CSc1nncn1/N=C/c1ccc(OC)cc1 | n | n | n | n | n | n | x | x
O=S(=O)(Nc1cnc2ccccc2c1)N1CCCCCC1 | n | n | -2.53 | n | n | n | n | n
CCN=C(Nc1cccc(F)c1)SC1CC(=O)N(c2ccc(OC)cc2)C1=O (stereo not drawn) | n | n | 4.8 | n | x | n | n | n
COc1ccc(N2CCN(c3ncnc4c3[nH]c3ccccc34)CC2)cc1 | x | x | x | n | x | x | x | x
Cc1ccc(S(=O)(=O)n2nc(C)c(Br)c2C)c(C)c1C | n | n | n | n | n | n | x | x
O=C(CCCCCn1c(=S)[nH]c2cc3c(cc2c1=O)OCO3)N1CCN(C2CCCCC2)CC1 | -5.1 | x | 2.1 | n | n | n | n | u
CCn1c(=O)cc(OCC(=O)Nc2ccccc2C#N)c2ccccc21 | n | n | 2.2 | n | n | n | u | n
CCCn1c(SCCc2ccccc2)nc2c1c(=O)[nH]c(=O)n2C | n | n | 4.74 | n | n | n | u | n
CCOC(=O)CC(=O)CSc1nc2c(c(C)c1C#N)CCC2 | n | n | -2.9 | n | n | n | n | n
CCOC(=O)c1ccc(NC(=O)Nc2ccc(OC)c(OC)c2)cc1 | n | n | 7.31 | n | n | n | -22.4 | u
[O-][n+]1ccc(C2CC2)cc1 | n | n | n | n | n | n | x | x
CCC(C)(C)NC(=O)C(c1ccco1)N(C(=O)Cn1nnc2ccccc21)c1ccc2c(c1)OCO2 (stereo not drawn) | n | n | 17.3 | n | n | n | -31.6 | u
SMILES | M1 antag | Jurkat tox 60K | M1 agonist | hDAT+cocaine | D1 allo mod | HEK293 NFkB inh | M1 agonist conf | M4 ag counter
Cc1ccc(-n2c(O)c(/C=N/n3cnnc3)c3ccccc3c2=O)cc1 | n | n | 26 | n | n | n | 121 | n
O=C(Nc1ccc2c(c1)OCO2)C1CCCN(S(=O)(=O)Cc2ccccc2)C1 (stereo not drawn) | -2.54 | x | 3.91 | n | n | n | n | n
COc1cc2c(c(OC)c1CC=C(C)C)C[C@H](c1ccc(O)cc1O)CO2 | x | x | x | n | x | x | x | x
CCOC(=O)C1CCCN(C(=O)Cn2sc3nc(C)cc(C)c3c2=O)C1 (stereo not drawn) | n | n | 5.9 | n | n | n | n | n
Cc1c(N=Cc2ccccn2)c(=O)n(-c2ccccc2)n1C | x | x | x | n | x | x | x | x
CCOC(=O)N1CCN(C(=O)C2CCN(C(=O)c3cc4sccc4n3CC)CC2)CC1 | n | n | 3.8 | n | n | n | n | n
Cc1nnc2c3ccccc3c(-c3cccc4ccccc34)nn12 | x | x | x | n | x | x | x | x
CN1C(=O)c2cccc(NCCCN3C(=O)c4ccccc4C3=O)c2C1=O | n | n | 4.8 | n | n | n | n | n
COc1ccc(NC(=O)CC2C(=O)N(CCc3ccccc3)C(=S)N2Cc2cccnc2)cc1 (stereo not drawn) | x | x | x | n | x | x | x | x
CCN(CC)CCCN(C(C)=O)c1nc(-c2cc(OC)ccc2OC)cs1 | n | n | n | n | n | n | x | x
C=C1CCN([C@H](C(=O)OCc2cccc(C)c2)C(C)C)S(=O)(=O)c2ccccc21 | x | x | x | n | x | x | x | x
COc1ccc(S(=O)(=O)CCC(=O)Nc2ccc(OC)cc2OC)cc1 | x | x | x | n | x | x | x | x
COc1ccc(N2CCN(C(=S)Nc3cc(C)cc(C)c3)CC2)cc1 | x | x | x | n | x | x | x | x
Cc1nc2ccccc2c2oc(C(=O)N3CCN(C4CCCCC4)CC3)cc12 | -3.2 | n | 2.4 | n | n | n | u | n
O=C(Cn1nnc2ccccc21)N/N=C\C=C\c1ccccc1 | x | x | x | n | x | x | x | x
O=C(Cn1c(=O)oc2cc(S(=O)(=O)N3CCCCCC3)ccc21)NC1CCCCCCC1 | n | n | n | n | x | n | x | x
CCCCn1c(SCC(=O)Nc2nnc(C)s2)nnc1-c1ccoc1C | n | n | 3.2 | n | n | n | u | n
CCNc1cccc2c1C(=O)N(C)C2=O | n | n | 179 | n | n | n | 928 | 935
Cc1ccc(-c2cccc(NC(=O)C3C(C(=O)O)[C@@H]4C=C[C@H]3C4)c2)o1 (stereo partly drawn) | n | n | n | n | n | n | x | x
CCCS(=O)(=O)c1nc(S(=O)(=O)c2ccc(C)cc2)c(NCCCN2CCOCC2)s1 | n | n | 2.5 | n | x | n | n | u

High-throughput results from PubChem.
